{
  "source": "ChEMBL document CHEMBL2150978",
  "about": "“Phosphorodiamidates as a promising new phosphate prodrug motif for antiviral drug discovery: application to anti-HCV agents” (J Med Chem, 2011)",
  "key": {"[1]": {"experiment": "Cytotoxicity against human HuH7 cells after 3 days", "assay_type": "cell-based, Huh-7", "method_in_brief": "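Huh7 replicon cells seeded at 2 × 10⁴ per well one day before dosing. Four-fold serial dilutions in growth medium, no-drug controls on each plate. Incubated 3 days at 37 °C, 5% CO₂. Viability read by CellTiter-Glo luminescence after 20 min with reagent.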"}, "Hepatitis C virus": {"test_system": "Hepatitis C virus", "experiment": "Antiviral activity against Hepatitis C virus subtype 1b Con1 infected in human Huh7 cells assessed as inhibition of HCV replicon-encoded Renilla luciferase reporter activity after 72 hrs by HCV replicon assay", "assay_type": "functional, organism-based, Hepacivirus hominis", "conditions": "Con1, Huh-7, 72 h", "method_in_brief": "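Huh7 cells stably carrying a bicistronic subgenomic genotype 1b (Con1) replicon with Renilla luciferase reporter, seeded at 2 × 10⁴ cells/well the day before. Four-fold serial dilutions in growth medium, no-drug controls on each plate; 3 days at 37 °C, 5% CO₂. Luciferase reagent 20 min, then luminescence (RLU) read; EC₅₀ derived.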"}},
  "data": [
    {"smiles": "COc1nc(N)nc2c1ncn2[C@@H]1O[C@H](COP(=O)(N[C@@H](C)C(=O)OCC(C)(C)C)N[C@@H](C)C(=O)OC(C)(C)C)[C@@H](O)[C@@]1(C)O", "note": "(mixture of isomers)", "values": [
      {"measurement": "CC50 at 72 h", "setting": "[1]", "result": "> 100000", "unit": "nM"},
      {"measurement": "EC50", "setting": "Hepatitis C virus", "result": 150, "unit": "nM"},
      {"measurement": "EC90", "setting": "Hepatitis C virus", "result": 570, "unit": "nM"}
    ]},
    {"smiles": "COC(=O)[C@H](C)NP(=O)(N[C@@H](C)C(=O)OC)OC[C@H]1O[C@@H](n2cnc3c(OC)nc(N)nc32)[C@](C)(O)[C@@H]1O", "note": "(mixture of isomers)", "values": [
      {"measurement": "CC50 at 72 h", "setting": "[1]", "result": "> 100000", "unit": "nM"},
      {"measurement": "EC50", "setting": "Hepatitis C virus", "result": 5900, "unit": "nM"},
      {"measurement": "EC90", "setting": "Hepatitis C virus", "result": "> 10000", "unit": "nM"}
    ]},
    {"smiles": "COc1nc(N)nc2c1ncn2[C@@H]1O[C@H](COP(=O)(N[C@@H](CCSC)C(=O)OCC(C)(C)C)N[C@@H](CCSC)C(=O)OCC(C)(C)C)[C@@H](O)[C@@]1(C)O", "note": "(mixture of isomers)", "values": [
      {"measurement": "CC50 at 72 h", "setting": "[1]", "result": "> 100000", "unit": "nM"},
      {"measurement": "EC50", "setting": "Hepatitis C virus", "result": 2220, "unit": "nM"},
      {"measurement": "EC90", "setting": "Hepatitis C virus", "result": 5000, "unit": "nM"}
    ]},
    {"smiles": "COc1nc(N)nc2c1ncn2[C@@H]1O[C@H](COP(=O)(N[C@@H](C)C(=O)OCc2ccccc2)N[C@@H](C)C(=O)OCc2ccccc2)[C@@H](O)[C@@]1(C)O", "note": "(mixture of isomers)", "values": [
      {"measurement": "CC50 at 72 h", "setting": "[1]", "result": "> 100000", "unit": "nM"},
      {"measurement": "EC50", "setting": "Hepatitis C virus", "result": 490, "unit": "nM"},
      {"measurement": "EC90", "setting": "Hepatitis C virus", "result": 1600, "unit": "nM"}
    ]},
    {"smiles": "COc1nc(N)nc2c1ncn2[C@@H]1O[C@H](COP(=O)(N[C@@H](C)C(=O)OC2CCCCC2)N[C@@H](C)C(=O)OC2CCCC2)[C@@H](O)[C@@]1(C)O", "note": "(mixture of isomers)", "values": [
      {"measurement": "CC50 at 72 h", "setting": "[1]", "result": "> 100000", "unit": "nM"},
      {"measurement": "EC50", "setting": "Hepatitis C virus", "result": 40, "unit": "nM"},
      {"measurement": "EC90", "setting": "Hepatitis C virus", "result": 160, "unit": "nM"}
    ]},
    {"smiles": "COc1nc(N)nc2c1ncn2[C@@H]1O[C@H](COP(=O)(N[C@H](C(=O)OC2CCCCC2)C(C)C)N[C@H](C(=O)OC2CCCCC2)C(C)C)[C@@H](O)[C@@]1(C)O", "note": "(mixture of isomers)", "values": [
      {"measurement": "CC50 at 72 h", "setting": "[1]", "result": 20000, "unit": "nM"},
      {"measurement": "EC50", "setting": "Hepatitis C virus", "result": 2500, "unit": "nM"},
      {"measurement": "EC90", "setting": "Hepatitis C virus", "result": 10000, "unit": "nM"}
    ]},
    {"smiles": "CCOc1nc(N)nc2c1ncn2[C@@H]1O[C@H](COP(=O)(N[C@@H](C)C(=O)OC2CCCCC2)N[C@@H](C)C(=O)OC2CCCCC2)[C@@H](O)[C@@]1(C)O", "note": "(mixture of isomers)", "values": [
      {"measurement": "CC50 at 72 h", "setting": "[1]", "result": 69000, "unit": "nM"},
      {"measurement": "EC50", "setting": "Hepatitis C virus", "result": 50, "unit": "nM"},
      {"measurement": "EC90", "setting": "Hepatitis C virus", "result": 150, "unit": "nM"}
    ]},
    {"smiles": "COc1nc(N)nc2c1ncn2[C@@H]1O[C@H](COP(=O)(N[C@H](C(=O)OC2CCCCC2)c2ccccc2)N[C@H](C(=O)OC2CCCCC2)c2ccccc2)[C@@H](O)[C@@]1(C)O", "note": "(mixture of isomers)", "values": [
      {"measurement": "CC50 at 72 h", "setting": "[1]", "result": 18000, "unit": "nM"},
      {"measurement": "EC50", "setting": "Hepatitis C virus", "result": 320, "unit": "nM"},
      {"measurement": "EC90", "setting": "Hepatitis C virus", "result": 1800, "unit": "nM"}
    ]},
    {"smiles": "CCCCNP(=O)(N[C@@H](C)C(=O)OCc1ccccc1)OC[C@H]1O[C@@H](n2cnc3c(OC)nc(N)nc32)[C@](C)(O)[C@@H]1O", "note": "(mixture of isomers)", "values": [
      {"measurement": "CC50 at 72 h", "setting": "[1]", "result": "> 100000", "unit": "nM"},
      {"measurement": "EC50", "setting": "Hepatitis C virus", "result": 440, "unit": "nM"},
      {"measurement": "EC90", "setting": "Hepatitis C virus", "result": 1680, "unit": "nM"}
    ]},
    {"smiles": "CCN(CC)P(=O)(N[C@@H](C)C(=O)OCC(C)(C)C)OC[C@H]1O[C@@H](n2cnc3c(OC)nc(N)nc32)[C@](C)(O)[C@@H]1O", "note": "(mixture of isomers)", "values": [
      {"measurement": "CC50 at 72 h", "setting": "[1]", "result": "> 100000", "unit": "nM"},
      {"measurement": "EC50", "setting": "Hepatitis C virus", "result": 3700, "unit": "nM"},
      {"measurement": "EC90", "setting": "Hepatitis C virus", "result": "> 10000", "unit": "nM"}
    ]},
    {"smiles": "COc1nc(N)nc2c1ncn2[C@@H]1O[C@H](COP(=O)(N[C@@H](CC(C)C)C(=O)OCc2ccccc2)N[C@@H](CC(C)C)C(=O)OCc2ccccc2)[C@@H](O)[C@@]1(C)O", "note": "(mixture of isomers)", "values": [
      {"measurement": "CC50 at 72 h", "setting": "[1]", "result": 39000, "unit": "nM"},
      {"measurement": "EC50", "setting": "Hepatitis C virus", "result": 380, "unit": "nM"},
      {"measurement": "EC90", "setting": "Hepatitis C virus", "result": 1310, "unit": "nM"}
    ]},
    {"smiles": "COc1nc(N)nc2c1ncn2[C@@H]1O[C@H](COP(=O)(N[C@@H](C)C(=O)OC2CCC2)N[C@@H](C)C(=O)OC2CCC2)[C@@H](O)[C@@]1(C)O", "note": "(mixture of isomers)", "values": [
      {"measurement": "CC50 at 72 h", "setting": "[1]", "result": "> 100000", "unit": "nM"},
      {"measurement": "EC50", "setting": "Hepatitis C virus", "result": 320, "unit": "nM"},
      {"measurement": "EC90", "setting": "Hepatitis C virus", "result": 800, "unit": "nM"}
    ]},
    {"smiles": "CCCCNP(=O)(N[C@@H](C)C(=O)OCC(C)(C)C)OC[C@H]1O[C@@H](n2cnc3c(OC)nc(N)nc32)[C@](C)(O)[C@@H]1O", "note": "(mixture of isomers)", "values": [
      {"measurement": "CC50 at 72 h", "setting": "[1]", "result": "> 100000", "unit": "nM"},
      {"measurement": "EC50", "setting": "Hepatitis C virus", "result": 410, "unit": "nM"},
      {"measurement": "EC90", "setting": "Hepatitis C virus", "result": 1500, "unit": "nM"}
    ]},
    {"smiles": "CCOc1nc(N)nc2c1ncn2[C@@H]1O[C@H](CO)[C@@H](O)[C@@]1(C)O", "values": [
      {"measurement": "CC50 at 72 h", "setting": "[1]", "result": "> 100000", "unit": "nM"},
      {"measurement": "EC50", "setting": "Hepatitis C virus", "result": 9500, "unit": "nM"},
      {"measurement": "EC90", "setting": "Hepatitis C virus", "result": 24500, "unit": "nM"}
    ]},
    {"smiles": "CC[C@H](C)[C@H](NP(=O)(N[C@H](C(=O)OCc1ccccc1)[C@@H](C)CC)OC[C@H]1O[C@@H](n2cnc3c(OC)nc(N)nc32)[C@](C)(O)[C@@H]1O)C(=O)OCc1ccccc1", "note": "(mixture of isomers)", "values": [
      {"measurement": "CC50 at 72 h", "setting": "[1]", "result": 24000, "unit": "nM"},
      {"measurement": "EC50", "setting": "Hepatitis C virus", "result": 400, "unit": "nM"},
      {"measurement": "EC90", "setting": "Hepatitis C virus", "result": 1560, "unit": "nM"}
    ]}
  ]
}
